Assay results: ChEMBL document CHEMBL5143761, “Aroylhydrazone Glycoconjugate Prochelators Exploit Glucose Transporter 1 (GLUT1) to Target Iron in Cancer Cells” (ACS Med Chem Lett, 2022)
Activity calls are given as the source filed them. The rule behind the calls is not given here.

Columns and labels:
A2780 [1] = experiment: Antiproliferative activity against human A2780 cells incubated for 72 hrs by MTT assay; format: functional, cell-based; details: A2780, 72 h
Summary of the method: (§1)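 MTT assay after 72 h continuous exposure in MDA-MB-231 breast and A2780 ovarian cancer cells and MRC-5 normal lung fibroblasts. IC50 taken from the resulting dose–response.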

MDA-MB-231 [2] = experiment: Antiproliferative activity against human MDA-MB-231 cells incubated for 72 hrs by MTT assay; format: functional, cell-based; details: MDA-MB-231, 72 h; summary of the method: as §1
[3] = Antiproliferative activity against human MRC5 cells incubated for 72 hrs by MTT assay; format: toxicity, cell-based; summary of the method: as §1
A2780 [4] = experiment: Induction of apoptosis in human A2780 cells assessed as early apoptosis level at 20 uM incubated for 48 hrs by PI and FITC-Annexin V staining based flow cytometry; format: functional
Summary of the method: (§2)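 A2780 cells exposed to compound (20 μM) for 48 h. Cells then stained with FITC-Annexin V and propidium iodide and analysed by flow cytometry for early and late apoptotic fractions. Triplicate, mean ± standard deviation.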

A2780 [5] = experiment: Antiproliferative activity against human A2780 cells incubated for 72 hrs in presence of 12.5 uM GLUT1 inhibitor phloretin by MTT assay; format: functional, cell-based
Summary of the method: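 A2780 cells given test compound together with the GLUT1 inhibitor phloretin (12.5 μM) for 72 h. Read-out by MTT, giving IC50. Triplicate runs, reported as mean ± standard deviation.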

MDA-MB-231 [6] = experiment: Antiproliferative activity against human MDA-MB-231 cells ectopically overexpressing GLUT1 incubated for 72 hrs by MTT assay relative to normal cells; format: functional, cell-based
Summary of the method: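 MDA-MB-231 derivative line transduced to overexpress GLUT1 is compared with an isogenic control line transduced with the same vector expressing Turbo-635 fluorescent protein. GLUT1 levels were checked by Western blot. IC50 from MTT after 72 h. Triplicate, mean ± standard deviation.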

[7] = Induction of intracellular iron sequestration in human A2780 cells at 20 uM by calcein based fluorescence assay
A2780 [8] = experiment: Induction of apoptosis in human A2780 cells assessed as late apoptosis level at 20 uM incubated for 48 hrs by PI and FITC-Annexin V staining based flow cytometry; format: functional; summary of the method: as §2
[9] = (§3) Inhibition of cellular uptake of fluorescent glucose 2-NBDG in human A2780 cells at 50 uM incubated for 20 mins by flow cytometry; format: functional; parameters: scale not given: the % may be the effect or the level left
Summary of the method: (§4)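 A2780 cells held 12 h in glucose-free medium. They were then coincubated for 20 min with compound (50 μM) and 2-NBDG (100 μM) in growth medium with 1 g/L D-glucose. 2-NBDG uptake was read as flow-cytometric fluorescence, with phloretin (50 μM) as positive control. Triplicate, mean ± standard deviation.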

[10] = Ratio of IC50 for antiproliferative activity against human A2780 cells incubated for 72 hrs in presence of 12.5 uM GLUT1 inhibitor phloretin by MTT assay to IC50 antiproliferative activity against human A2780 cells incubated for 72 hrs in absence of 12.5 uM GLUT1 inhibitor phloretin by MTT assay; format: functional
Summary of the method: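 A2780 ovarian cancer cells were treated for 72 h with compound, either alone or coincubated with the GLUT1 inhibitor phloretin at 12.5 μM. Viability was read by MTT assay. IC50 values were determined in triplicate under each condition and reported as averages ± standard deviation. The value is the IC50 with phloretin relative to the IC50 without it.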

A2780 [11] = experiment: as §3; format: functional; summary of the method: as §4

| IC50 (A2780 [1]) [µM] | IC50 (MDA-MB-231 [2]) [µM] | SMILES | IC50 at 72 h [3] [µM] | Activity (A2780 [4]) [%] | inhibition (A2780 [5]) | Activity (MDA-MB-231 [6]) | Activity [7] [%] | Activity (A2780 [8]) [%] | Activity [9] [%] | Ratio IC50 [10] | inhibition (A2780 [11]) |
| --- | --- | --- | --- | --- | --- | --- | --- | --- | --- | --- | --- |
| 3.5 | 6.1 | CC(=O)N(O)CCCCCNC(=O)CCC(=O)N(O)CCCCCNC(=O)CCC(=O)N(O)CCCCCN [DEFEROXAMINE] | 9 |  |  |  |  |  |  |  |  |
| 2.1 | 12 | COC(=O)CCSSc1ccccc1/C=N/NC(=O)c1ccccc1 | 12 | 5 | Active | Active | 20 |  |  |  |  |
|  |  | O=C(N/N=C/c1ccccc1O)c1ccncc1 [SALINAZID] |  | 7.8 |  |  |  | 38 |  |  |  |
| 5.3 | 17 | O=C(CCSSc1ccccc1/C=N/NC(=O)c1ccccc1)N[C@H]1C(O)O[C@H](CO)[C@@H](O)[C@@H]1O (stereo partly drawn) | 33 | 5 |  | Active | 20 |  | >20 |  |  |
| 2.5 | 22 | O=C(CCSSc1ccccc1/C=N/NC(=O)c1ccccc1)OC[C@H]1OC(O)C[C@@H](O)[C@@H]1O (stereo partly drawn) | 29 | 5 |  | Active | 20 | 20 | >20 | >5 |  |
|  |  | O=C(CCc1ccc(O)cc1)c1c(O)cc(O)cc1O |  |  |  |  |  |  |  |  | Active |
|  |  | OC[C@H]1OC(O)C[C@@H](O)[C@@H]1O (stereo partly drawn) |  | 3.6 |  |  |  | 3.4 |  |  |  |
| 5.2 | 17 | O=C(CCSSc1ccccc1/C=N/NC(=O)c1ccccc1)OC[C@H]1OC(O)[C@H](O)[C@@H](O)[C@@H]1O (stereo partly drawn) | 26 | 5 |  | Active | 20 |  | >20 |  |  |
